A selection: hits, their analogues and other compounds. The true share with any hit is near 2.3%.
OXTR agonist = human OXTR agonists, primary screen, fluorescence, CHO-OTR cells, Fluo-8 calcium | AID 2435, 2010 | Fluo-8 calcium fluorescence; normalized: DMSO 0%, oxytocin 100% | Oxytocin receptor (Homo sapiens), P30559 | 320,000 compounds, 0.32% hits | activation, % at 3 µM;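 active = activation above the mean of all tested compounds plus 3 SD, cutoff set per screening run, cut at about 20% in these data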;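 also: peak over basal fluorescence ratio from a 100 s FLIPR kinetic read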
TAAR1 agonist = human TAAR1 agonists, primary screen, Fluo-8 calcium fluorescence, CHO RD-HGA16 cells; Trace amine-associated receptor 1 (Homo sapiens), Q96RJ0; vehicle wells 0%, saturating PEA agonist 100%; activation, % at 3 µM; 360,000 compounds, 0.99% hits;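 active = activation above the mean activation of all test compounds in the run plus 3 SD, cut at about 38% in these data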
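Test system: RD-HGA16 (CHO) cells co-expressing Gα16 and hTAAR1 / Benchmarks: DMSO vehicle as 0%, PEA at EC100 as 100% / Repeats: no replicates (n 1) / Measure: % activation from peak over basal fluorescence ratio, DMSO-to-PEA scaled / Timing: 17-24 h plating, Fluo-8 75 min 37 °C, 30 min RT / Technique: kinetic Fluo-8 calcium fluorescence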
V1aR counter = agonists of human V1a receptor, primary screen, counter-screen for OXTR agonist project, fluorescence, CHO-V1R cells; Vasopressin V1a receptor (Homo sapiens), P37288; Fluo-8 calcium fluorescence, agonist mode; 0% DMSO, 100% 3 nM vasopressin; activation, % at 3 µM; 320,000 compounds, 0.25% hits; AID 2797, 2010;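 active = activation above the mean activation of all tested compounds plus 3 SD, per screening run, cut at about 20% in these data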;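 also: signal is peak over basal fluorescence ratio across a 100 second FLIPR read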
Target sequence (P37288 whole entry, looked up): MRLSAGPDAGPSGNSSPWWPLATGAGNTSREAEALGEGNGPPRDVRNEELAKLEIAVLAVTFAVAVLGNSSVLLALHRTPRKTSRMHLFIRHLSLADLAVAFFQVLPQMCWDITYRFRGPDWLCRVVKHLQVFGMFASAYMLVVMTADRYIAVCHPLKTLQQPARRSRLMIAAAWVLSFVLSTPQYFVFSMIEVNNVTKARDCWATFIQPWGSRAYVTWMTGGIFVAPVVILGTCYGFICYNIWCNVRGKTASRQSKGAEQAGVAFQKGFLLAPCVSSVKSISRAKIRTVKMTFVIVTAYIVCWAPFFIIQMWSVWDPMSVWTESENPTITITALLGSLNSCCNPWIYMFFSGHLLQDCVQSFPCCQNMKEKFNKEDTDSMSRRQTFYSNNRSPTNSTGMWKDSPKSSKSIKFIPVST
OXTR potentiator = human OXTR potentiators, primary screen, fluorescence, CHO-OTR cells, Fluo-8 calcium | 320,000 compounds, 0.061% hits | activation, % at 3 µM | Fluo-8 calcium fluorescence, potentiator mode; 0% = oxytocin EC15, 100% = EC100;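 active = activation above that plate's cutoff, the mean activation of tested compounds plus 3 SD, cut at about 6.6% in these data, passing the limit was not always enough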
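Material: human OTR in CHO cells. Compound: 3.0 µM, one dose. Timing: compound 6 min at room temperature before oxytocin, 100 s read. Evaluation: % activation of max/min ratio relative to oxytocin controls. Replication: single well per compound, singlicate. Signal: Fluo-8 calcium dye fluorescence.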
TAAR1 antagonist = human TAAR1 antagonists, primary screen, Fluo-8 calcium fluorescence, CHO RD-HGA16 cells; Trace amine-associated receptor 1 (Homo sapiens), Q96RJ0; antagonist; inhibition, % at 3 µM; 360,000 compounds, 1.5% hits; AID 624466, 2012;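 active = inhibition above a per-plate cutoff, the mean inhibition of test compounds on that plate plus 3 SD, cut at about 49% in these data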
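System: RD-HGA16 CHO cells with stable hTAAR1 and Gα16 | Probe or stimulus: EC80 β-phenethylamine stimulus | Dosing: 3 µM, single point | Times: Dye loading 75 min at 37 °C, then 30 min room temperature | Measured by: Fluo-8 calcium-sensitive fluorescence | Read-out basis: % inhibition of agonist calcium response | Replicates: n of 1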
TAAR1 nonsel count = nonselective antagonists in TAAR1 counter-screen cells, counter-screen for hTAAR1 antagonist project, cell-based, fluorescence, calcium; shares compounds with TAAR1 antagonist; counterscreen cell line, antagonist mode; inhibition, % at 3 µM; 2,400 compounds, 77% hits; in the data active = inhibition above about 22%;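 also: CHO-Ga16 host cells stimulated with ATP at an EC80 level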
TAAR1 ant conf = human TAAR1 antagonists, retest of hits, confirmation, cell-based, fluorescence | 2,400 compounds, 40% hits | shares compounds with TAAR1 antagonist | AID 651785, 2012 | TAAR1-expressing cells, fluorescence antagonist read-out | inhibition, % at 3 µM; in the data active = inhibition above about 49%;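 also: CHO-Ga16 host cells challenged with agonist PEA near its EC80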
Ga16 nonsel ag = calcium activation in Ga16-expressing cells, counter-screen for TAAR1 antagonist project, cell-based, fluorescence | activation, % at 3 µM | AID 651953, 2012 | shares compounds with TAAR1 antagonist | 2,400 compounds, 18% hits | agonist counterscreen; in the data active = activation above about 12%
TAAR1 ag counter = TAAR1 activation by candidate antagonists – cell-based, fluorescence, counter-screen for TAAR1 antagonist project; shares compounds with TAAR1 antagonist; hTAAR1 cell line, agonist mode; activation, % at 3 µM; 2,400 compounds, 2% hits; AID 651955, 2012; in the data active = activation above about 37%;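 also: CHO cells stably expressing TAAR1 with calcium dye readout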
Of the large screens only hits and unclear results are named; the others gave an inactive call (follow-up assays come after a bar, where shown).

CC(/C=N/NC(=O)c1ccc(Cn2cc([N+](=O)[O-])cn2)o1)=C\c1ccccc1	none
O=C(Nc1cccnc1)c1cc(-c2cccc(Br)c2)nc2ccccc12	TAAR1 antagonist 65 | TAAR1 nonsel count 27 | TAAR1 ant conf inactive | Ga16 nonsel ag inactive | TAAR1 ag counter inactive
CN1C=CC(=O)[C@@H](O)[C@H]1c1ccccc1Br	none (no result: OXTR agonist, V1aR counter, OXTR potentiator)
O=C(NNC(=O)c1ccc(Cl)c(Cl)c1)c1ccncc1	none
NC(=O)C1CCN(C(=O)c2cc(-c3ccc(Cl)s3)nc3ccccc23)CC1	TAAR1 antagonist 60 | TAAR1 nonsel count 32 | TAAR1 ant conf inactive | Ga16 nonsel ag inactive | TAAR1 ag counter inactive
O=C(/C=C/c1ccccc1)Nc1ccc(N2CCCCC2)cc1	TAAR1 antagonist 69.1 | TAAR1 nonsel count 30.4 | TAAR1 ant conf 65.3 | Ga16 nonsel ag 27.6 | TAAR1 ag counter 60.6
N=c1n(Cc2ccccc2)c2ccccc2n1CC(O)COc1ccccc1 (configuration not stated)	none
COc1cccc(NC(=O)CCSc2ccc3ccccc3n2)c1	TAAR1 antagonist 76 | TAAR1 nonsel count inactive | TAAR1 ant conf inactive | Ga16 nonsel ag inactive | TAAR1 ag counter inactive
O=C(/C=C/c1ccccc1)NC(=S)Nc1ccc(CN2CCOCC2)cc1	TAAR1 antagonist 57.6 | TAAR1 nonsel count 41.4 | TAAR1 ant conf inactive | Ga16 nonsel ag inactive | TAAR1 ag counter inactive
COc1ccc(Cl)cc1C(=O)NC1CC(C)(C)NC(C)(C)C1	none (no result: OXTR agonist, V1aR counter, OXTR potentiator)
COc1ccc(CNC(=O)OC23CN(C(=O)OC(C)C)N(C(=O)OC(C)C)CC2(O)CN(S(=O)(=O)c2ccc(C)cc2)C3)cc1OC (configuration not stated)	none (no result: OXTR agonist, V1aR counter, OXTR potentiator)
CCN1CCN(c2ccc(S(=O)(=O)N3CCCCC3)cc2NC(=O)/C=C/c2ccc(Cl)cc2)CC1	none (no result: OXTR agonist, V1aR counter, OXTR potentiator)
COc1ccc(CNC(=O)C[C@H]2C(=O)N(CCc3ccccc3)C[C@@H]2Cc2ccccc2)cc1	TAAR1 antagonist 56 | TAAR1 nonsel count inactive | TAAR1 ant conf inactive | Ga16 nonsel ag inactive | TAAR1 ag counter inactive
Cc1ccc(C2c3[nH]c4ccccc4c3C[C@H]3C(=O)N(c4ccccc4C(=O)NCCCN4CCOCC4)C(=O)N23)cc1 (some centres not stated)	TAAR1 antagonist 53 | TAAR1 nonsel count 26 | TAAR1 ant conf inactive | Ga16 nonsel ag inactive | TAAR1 ag counter inactive
CC[C@@]1(C(=O)OC)N[C@H](CN(C)C(=O)c2ccc(C(C)(C)C)cc2)[C@@H]2C(=O)N(Cc3ccccc3)C(=O)[C@@H]21	TAAR1 antagonist 66 | TAAR1 nonsel count 28 | TAAR1 ant conf 51 | Ga16 nonsel ag inactive | TAAR1 ag counter inactive
COC(=O)/C=C/c1ccccc1CN1[C@@H](CC(=O)OC)c2ccccc2S1(=O)=O	TAAR1 antagonist 107.0 | TAAR1 nonsel count inactive | TAAR1 ant conf inactive | Ga16 nonsel ag inactive | TAAR1 ag counter inactive
CC(C)NS(=O)(=O)c1ccc(Oc2ncc(C(F)(F)F)cc2Cl)cc1	none
CCCCCCC12C(=Cc3cc4c(cc31)OCCO4)c1cc(OC)c(OC)cc1C(CC(=O)O)N2C(=O)OC (configuration not stated)	none (no result: OXTR agonist, V1aR counter, OXTR potentiator)
COc1ccccc1NS(=O)(=O)c1cccc(NC(=O)Nc2ccccc2)c1	TAAR1 antagonist 98 | TAAR1 nonsel count 60 | TAAR1 ant conf 94 | Ga16 nonsel ag 15 | TAAR1 ag counter 50
